This is a sample that favours compounds with a hit; in the whole collection about 4.6% have one here.
Arr AP2 block – inhibitors of beta-arrestin/AP2 binding, primary screen, biochemical, GPCR trafficking, flow cytometry; actives 0.31% (n = 340,000); FITC-arrestin peptide / GST-AP2 beads; AP2 beta2 appendage carries R879A mutation; beta-arrestin 1 C-terminal peptide binding to AP2 beta2-adaptin appendage (human); inhibition, % at 10 µM;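 active means inhibition above a set limit, near 3 SD of compounds lacking own fluorescence, cut at about 54% in these data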;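 further: plate controls were DMSO wells for no effect and 5 µM unlabelled arrestin peptide for full effect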
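System: GST-AP2 R879A glutathione beads | Also added: FITC-arrestin peptide, 50 nM | Times: 12 min plus 1 h, RT | Signal: Bead flow cytometry, FITC channel | Buffer or medium: PBS with 0.05% Tween 20 and 0.1% BSA | Read-out basis: Percent drop in bead-associated FITC signal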
PolyA inh – polyadenylation inhibitors in yeast reporter cells, primary screen, luminescence, S. cerevisiae. S. cerevisiae SKY197-pL101 polyadenylation reporter, beta-gal luminescence; efflux-impaired pdr1/pdr3 knockout yeast; score 100 = 6 SD above DMSO. activity score, % at 12 µM. actives 0.02% (n = 300,000). AID 1875, 2009;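 active means lowest replicate activity score at least 50, where 100 means six control SD above control mean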;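 further: yeast exposed to compound for 9 h at 30 °C; higher score means more reporter readthrough which indicates perturbed polyadenylation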
NLRP3 yeast inh – NALP3 inflammasome inhibitors in reconstituted yeast, primary screen, luminescence, uHTS; inhibition, % at 10 µM; actives 0.39% (n = 330,000); Yeast reconstituted NLRP3/ASC/caspase-1, beta-gal luminescence, 24 h; AID 2825, 2010;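 active means inhibition of 50% or more; inactive means inhibition below 50%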;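 further: plate controls were induced DMSO wells for no effect and uninduced yeast grown without galactose for full effect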
DSG3 Ab inh – inhibitors of pemphigus antibody binding to DSG3, primary screen, biochemical, bead-based, flow cytometry, scFv-GFP | binding (percent of control), % at 10 µM | DSG3-coupled beads, scFv-anti-DSG3-GFP binding; stronger effect = lower value | actives 0.48% (n = 310,000);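 active means binding more than 3 SD below its plate's average and above zero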;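 further: hits lower antibody fragment binding to DSG3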
ALR inh – inhibitors of human ALR sulfhydryl oxidase, primary screen, biochemical, H2O2 detection, HRP-luminol luminescence, single point; FAD-linked sulfhydryl oxidase ALR (Homo sapiens), P55789; purified ALR, DTT oxidation; inhibition, % (test concentration not listed); actives 3.8% (n = 290,000);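 active means mean replicate inhibition above about 79%, with every replicate also reaching it, limit read from the data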
Target sequence (P55789 whole entry, looked up): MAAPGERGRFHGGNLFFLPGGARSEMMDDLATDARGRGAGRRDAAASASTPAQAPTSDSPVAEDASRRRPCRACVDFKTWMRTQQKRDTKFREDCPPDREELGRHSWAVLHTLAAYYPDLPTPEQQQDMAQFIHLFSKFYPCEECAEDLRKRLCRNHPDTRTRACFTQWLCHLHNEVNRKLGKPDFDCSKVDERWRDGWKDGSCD
NALP1 inh – NALP1 inflammasome inhibitors in reconstituted yeast, colorimetric, S. cerevisiae, triplicate retest | AID 2071, 2009 | S. cerevisiae NALP1/ASC/caspase-1 growth, X-gal OD620, 72 h | inhibition, % at 10 µM | actives 0.61% (n = 280,000); in the data active means inhibition mostly above about 24%, no sharp cut-off; inactive means mostly below about 32%
* = called active by the depositor; ? = inconclusive; . = not tested or not shown.

SMILES	Arr AP2 block	PolyA inh	NLRP3 yeast inh	DSG3 Ab inh	ALR inh	NALP1 inh
CCN(CC)CCNC(=O)c1cc(Br)c(N)cc1OC	0.8	.	0.8	109.2	-18.8	.
COCCOC(=O)C1=C(C)NC2=C(C(=O)CCC2)C1c1ccc(N(C)C)cc1 (stereo not given)	10.2	-11.8	14.0	84.3	99.7*	16.1
CC1CC(C)CN(S(=O)(=O)CCNC(=O)c2ccc3c(c2)OCO3)C1 (stereo not given)	1.3	?	0.9	102.0	0.4	.
Clc1ccccc1CO/N=C1\CCCc2nonc21	23.8	-22.8	22.8	98.4	0.4	42.6*
CC(C)c1ccc(O)c(NC(=O)c2cccnc2)c1	4.0	4.8	15.5	95.5	88.7*	4.7
Cc1ccc(C(=O)NCCc2n[nH]c(=S)n2C)cc1	-1.9	-15.8	-6.2	102.7	2.8	-14.4
O=C(CN1CCN(c2ccccc2)CC1)Nc1c(C(=O)C2CC2)oc2ccccc12	4.6	11.1	18.9	101.9	3.5	-4.6
O=C(N/N=C/c1ccccn1)c1ccc(N/N=C/c2ccccn2)cc1	7.2	-13.2	12.9	103.3	99.2*	-11.3
COC(=O)c1nc(NC(=O)c2cc(OC)c(OC)c(OC)c2)n[nH]1	8.9	22.9	-7.9	93.1	98.0*	22.0
Cc1nc2ccc(N)cc2s1	-0.1	-6.8	-1.1	107.1	98.8*	.
CC1=CCC2C(=O)N(c3ccc(C)c(Br)c3)C(=O)C2C1 (stereo not given)	10.5	-4.9	6.9	48.1*	-5.2	17.8
CS(=O)(=O)N(CC(=O)N1CCN(c2ccccc2)CC1)c1cccc(Br)c1	-8.3	1.1	0.9	.	31.0	-2.3
Nc1ccc2nc(-c3cccc(-c4nc5ccc(N)cc5[nH]4)c3)[nH]c2c1	8.3	3.1	25.2	72.8*	98.7*	-10.8
O=C(O)COc1ccc2occ(C(=O)c3ccccc3)c2c1	2.7	-10.9	6.6	103.5	-0.7	-3.8
CCn1c2ccccc2c2cc(NC(=O)N3CCCCC3)ccc21	.	.	.	96.6	.	.
Brc1ccc(C2=CSC3=NCCN23)cc1	12.9	-9.4	23.9	102.2	.	21.3
COc1ccc(-c2nc(CS(=O)(=O)CC(=O)NCc3cccc(F)c3)c(C)o2)cc1	18.7	-12.5	6.3	99.0	97.1*	-2.6
O=S(=O)(O)c1ccc(N2N=C(c3ccccc3)CC2c2ccccc2)cc1 (stereo not given)	0.9	7.2	-13.0	101.5	99.1*	-2.2
COc1cc(-c2n[nH]c(=S)n2/N=C/c2cccn2C)cc(OC)c1OC	12.0	5.4	22.5	.	96.5*	.
CCOC(=O)c1ccc(Nc2ncnc3c2cnn3C)cc1	16.6	12.6	19.8	108.0	-2.1	3.9
COC1CCCCC1Nc1cccc(SC)c1 (stereo not given)	18.2	-19.0	-10.9	97.6	98.9*	4.6
C/C(=N\Nc1ccc([N+](=O)[O-])cc1)c1ccc(N)cc1	4.2	-5.4	.	97.9	97.8*	21.2
Cc1noc(C)c1C(=O)NNc1cc(Cl)ccc1Cl	7.8	-22.3	-2.5	.	-7.8	18.4
CCCCCCSc1ccc([C@@H]2[C@@H]3C(=O)N(C)C(=O)[C@@H]3[C@]3(C(=O)OC)CCCCN23)cc1OC	23.3	?	-7.0	108.1	-0.4	.
Cc1ccc(-n2[nH]c(C)c(/C=N/NC(=O)c3ccc(O)cc3O)c2=O)cc1	8.1	30.6	7.2	107.8	93.6*	5.9
O=C1NC(=O)/C(=C\c2ccc(O)cc2O)S1	11.2	5.3	15.5	98.9	99.0*	-29.2
Cc1nnc(SCC(=O)Nc2cc(Cl)ccc2Cl)n1CC1CCCO1 (stereo not given)	25.7	4.5	13.5	99.5	22.2	15.1
Cc1nn(C)c(C(=O)Sc2cccc(Cl)c2)c1[N+](=O)[O-]	-6.8	-13.1	-5.0	97.9	98.5*	.

Compound activity deposited in PubChem by several laboratories.
